Test results from ChEMBL document CHEMBL1128433, “Novel 1,2-dithiins: synthesis, molecular modeling studies, and antifungal activity” (1995).
Values after ≈ are worked out from the molar mass of the structure shown.

Assays:
Format in all cases: functional
Aspergillus fumigatus = test: Antifungal activity against aspergillus fumigatus
Summary of the method: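 A. fumigatus grown on SAB agar 3–4 d at 35 °C; conidia used as inoculum at final 1 × 10^3 cfu/mL. Broth microdilution in SAB broth, 2-fold serial dilutions of compound dissolved in ethanol or DMSO. Incubated 48 h at 35 °C. MIC read by eye as the lowest concentration with no visible growth. Amphotericin B reference.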

Candida albicans = test: Antifungal activity against candida albicans
Summary of the method: (§1)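 Candida grown 24 h at 35 °C on YM agar, then 6 h at 35 °C with rotation in GYB broth (2% glucose, 1% yeast extract). Final inoculum 2 × 10^3 cfu/mL. 96-well SAB broth microdilution, 2-fold series from ethanol or DMSO solutions. 24 h at 35 °C; MIC = lowest concentration without visible growth. Amphotericin B reference.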

Cryptococcus neoformans = test: Antifungal activity against cryptococcus neoformans
Summary of the method: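 C. neoformans grown on YM agar 48 h at 35 °C, then 6 h in GYB broth at 35 °C with rotation. Final inoculum 2 × 10^4 cfu/mL. SAB broth microdilution with 2-fold serial dilutions (compound in ethanol or DMSO). Incubated 48 h at 35 °C; MIC read visually as the lowest concentration with no growth. Amphotericin B reference.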

Pichia kudriavzevii = test: Antifungal activity against candida krusei GK7831; summary of the method: as §1
Candida parapsilosis = test: Antifungal activity against candida parapsilosis CP18; settings: Lodderomyces parapsilosis; summary of the method: as §1
Candida tropicalis = test: Antifungal activity against candida tropicalis 1525; summary of the method: as §1
Trichophyton rubrum = test: Antifungal activity against Trichophyton rubrum ATCC 18762
Summary of the method: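 T. rubrum grown on SAB agar 5–7 d at 25 °C; conidia as inoculum, final 1 × 10^4 cfu/mL. Compounds in ethanol or DMSO, 2-fold serial dilutions in SAB broth in 96-well plates. Incubated 7 d at 25 °C. MIC taken as the lowest concentration with no visible growth versus the growth-control wells. Amphotericin B was the reference.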

Row | SMILES | MIC (Aspergillus fumigatus) [µg/mL] | MIC (Candida albicans) [µg/mL] | MIC (Cryptococcus neoformans) [µg/mL] | MIC (Pichia kudriavzevii) [µg/mL] | MIC (Candida parapsilosis) [µg/mL] | MIC (Candida tropicalis) [µg/mL] | MIC (Trichophyton rubrum) [µg/mL]
1 | COC(=O)c1ccc(OCC2=CC=C(CO)SS2)cc1 | 12.5 (≈ 40.3 µM) | 3.1 (≈ 9.99 µM) | 3.1 (≈ 9.99 µM) |  |  |  | 
2 | O=C(NCC1=CC=C(CO)SS1)c1ccccc1O | > 100 | > 100 | 100 (≈ 339 µM) |  |  |  | 
3 | O=C(NCC1=CC=C(CO)SS1)Nc1ccccc1O | > 100 | > 100 | > 100 |  |  |  | 
4 | OCC1=CC=C(COc2ccccc2C(F)(F)F)SS1 | 50 (≈ 156 µM) | 25 (≈ 78 µM) | 6.3 (≈ 19.7 µM) |  |  |  | 
5 | COC(=O)c1ccccc1OCC1=CC=C(CO)SS1 | 12.5 (≈ 40.3 µM) | 6.3 (≈ 20.3 µM) | 6.3 (≈ 20.3 µM) |  |  |  | 
6 | OCC1=CC=C(COc2ccccc2)SS1 | 25 (≈ 99.1 µM) | 25 (≈ 99.1 µM) | 12.5 (≈ 49.5 µM) |  |  |  | 
7 | [N-]=[N+]=NCC1=CC=C(CCl)SS1 | 50 (≈ 228 µM) | 25 (≈ 114 µM) | 6.3 (≈ 28.7 µM) |  |  |  | 
8 | CC1(C)OCC(COCC2=CC=C(COCC(O)CO)SS2)O1 (stereo not given) | > 100 | > 100 | > 100 |  |  |  | 
9 | Cc1ccc(S(=O)(=O)NC(=O)OCC2=CC=C(CO)SS2)cc1 | 100 (≈ 268 µM) | 100 (≈ 268 µM) | 50 (≈ 134 µM) |  |  |  | 
10 | CC(=O)NCC1=CC=C(CO)SS1 | > 100 | > 100 | 100 (≈ 460 µM) |  |  |  | 
11 | O=c1ccccn1CC1=CC=C(CO)SS1 | > 100 | > 100 | 12.5 (≈ 49.3 µM) |  |  |  | 
12 | CCOC(=O)/C=C/C1=CC=C(CO)SS1 | 25 (≈ 102 µM) | 12.5 (≈ 51.2 µM) | 6.3 (≈ 25.8 µM) |  |  |  | 
13 | COC(=O)c1cccc(OCC2=CC=C(CO)SS2)c1 | 25 (≈ 80.5 µM) | 3.1 (≈ 9.99 µM) | 6.3 (≈ 20.3 µM) |  |  |  | 
14 | OCC1=CC=C(CSc2nnnn2-c2ccc(O)cc2)SS1 | 12.5 (≈ 35.5 µM) | 25 (≈ 70.9 µM) | 6.3 (≈ 17.9 µM) |  |  |  | 
15 | OCC1=CC=C(COc2ccc(O)nn2)SS1 | > 100 | > 100 | > 100 |  |  |  | 
16 | O=C(Nc1ccccc1O)OCC1=CC=C(CO)SS1 | 50 (≈ 161 µM) | 100 (≈ 321 µM) | 50 (≈ 161 µM) |  |  |  | 

The next compounds have a lower MIC (Aspergillus fumigatus) than those just listed; values first:

Row | MIC (Aspergillus fumigatus) [µg/mL] | MIC (Candida albicans) [µg/mL] | MIC (Cryptococcus neoformans) [µg/mL] | MIC (Pichia kudriavzevii) [µg/mL] | MIC (Candida parapsilosis) [µg/mL] | MIC (Candida tropicalis) [µg/mL] | MIC (Trichophyton rubrum) [µg/mL] | SMILES
17 | 6.3 (≈ 31 µM) | 6.3 (≈ 31 µM) | 6.3 (≈ 31 µM) |  |  |  |  | CO/N=C/C1=CC=C(CO)SS1
18 | 2 (≈ 5.18 µM) | 2 (≈ 5.18 µM) |  |  |  |  |  | O=C(OCC1=CC=C(COC(=O)c2cccnc2)SS1)c1cccnc1
19 | 1.6 (≈ 5.69 µM) | 3.1 (≈ 11 µM) |  |  |  |  |  | O=C(OCC1=CC=C(CO)SS1)c1ccncc1
20 | 6.3 (≈ 17.8 µM) | 1.6 (≈ 4.51 µM) | 1.6 (≈ 4.51 µM) |  |  |  |  | OCC1=CC=C(COc2cc(C(F)(F)F)ccc2Cl)SS1
21 | 0.4 (≈ 1.83 µM) | 3.1 (≈ 14.2 µM) | 0.2 (≈ 0.916 µM) | 1.25 (≈ 5.73 µM) | 1.25 (≈ 5.73 µM) | 1.25 (≈ 5.73 µM) | 0.31 (≈ 1.42 µM) | CC(=O)OCC1=CC=C(CO)SS1
22 | 3.1 (≈ 11.1 µM) | 6.3 (≈ 22.5 µM) | 3.1 (≈ 11.1 µM) |  |  |  |  | O=C(OCC1=CC=C(CO)SS1)c1ccccc1
23 | 3.1 (≈ 12.2 µM) | 3.1 (≈ 12.2 µM) | 1.6 (≈ 6.32 µM) |  |  |  |  | OCC1=CC=C(COc2cccnc2)SS1
24 | 0.4 (≈ 1.34 µM) | 0.2 (≈ 0.67 µM) | 0.1 (≈ 0.335 µM) |  |  |  |  | O=[N+]([O-])c1ccc(OCC2=CC=C(CO)SS2)nc1
25 | 6.3 (≈ 27.4 µM) | 0.8 (≈ 3.47 µM) | 1.6 (≈ 6.95 µM) |  |  |  |  | CO/N=C/C1=CC=C(/C=N/OC)SS1
26 | 3.1 (≈ 11.5 µM) | 3.1 (≈ 11.5 µM) | 1.6 (≈ 5.92 µM) |  |  |  |  | OCC1=CC=C(COc2ccccc2F)SS1
27 | 2 (≈ 5.18 µM) | 2 (≈ 5.18 µM) |  |  |  |  |  | O=C(OCC1=CC=C(COC(=O)c2ccncc2)SS1)c1ccncc1
28 | 6.3 (≈ 27.4 µM) | 6.3 (≈ 27.4 µM) | 6.3 (≈ 27.4 µM) |  |  |  |  | COC(=O)/C=C/C1=CC=C(CO)SS1
